Where a SMILES comes first, the peptide text is derived from it.
Assays:
[1] = target: T1, Nitric oxide synthase 3 (Bos taurus) (UniProt P29473); assay: Substrate activity at recombinant bovine eNOS assessed as enzyme mediated nitrite production after 40 mins by Griess reagent base LDH assay
T1 sequence (whole entry): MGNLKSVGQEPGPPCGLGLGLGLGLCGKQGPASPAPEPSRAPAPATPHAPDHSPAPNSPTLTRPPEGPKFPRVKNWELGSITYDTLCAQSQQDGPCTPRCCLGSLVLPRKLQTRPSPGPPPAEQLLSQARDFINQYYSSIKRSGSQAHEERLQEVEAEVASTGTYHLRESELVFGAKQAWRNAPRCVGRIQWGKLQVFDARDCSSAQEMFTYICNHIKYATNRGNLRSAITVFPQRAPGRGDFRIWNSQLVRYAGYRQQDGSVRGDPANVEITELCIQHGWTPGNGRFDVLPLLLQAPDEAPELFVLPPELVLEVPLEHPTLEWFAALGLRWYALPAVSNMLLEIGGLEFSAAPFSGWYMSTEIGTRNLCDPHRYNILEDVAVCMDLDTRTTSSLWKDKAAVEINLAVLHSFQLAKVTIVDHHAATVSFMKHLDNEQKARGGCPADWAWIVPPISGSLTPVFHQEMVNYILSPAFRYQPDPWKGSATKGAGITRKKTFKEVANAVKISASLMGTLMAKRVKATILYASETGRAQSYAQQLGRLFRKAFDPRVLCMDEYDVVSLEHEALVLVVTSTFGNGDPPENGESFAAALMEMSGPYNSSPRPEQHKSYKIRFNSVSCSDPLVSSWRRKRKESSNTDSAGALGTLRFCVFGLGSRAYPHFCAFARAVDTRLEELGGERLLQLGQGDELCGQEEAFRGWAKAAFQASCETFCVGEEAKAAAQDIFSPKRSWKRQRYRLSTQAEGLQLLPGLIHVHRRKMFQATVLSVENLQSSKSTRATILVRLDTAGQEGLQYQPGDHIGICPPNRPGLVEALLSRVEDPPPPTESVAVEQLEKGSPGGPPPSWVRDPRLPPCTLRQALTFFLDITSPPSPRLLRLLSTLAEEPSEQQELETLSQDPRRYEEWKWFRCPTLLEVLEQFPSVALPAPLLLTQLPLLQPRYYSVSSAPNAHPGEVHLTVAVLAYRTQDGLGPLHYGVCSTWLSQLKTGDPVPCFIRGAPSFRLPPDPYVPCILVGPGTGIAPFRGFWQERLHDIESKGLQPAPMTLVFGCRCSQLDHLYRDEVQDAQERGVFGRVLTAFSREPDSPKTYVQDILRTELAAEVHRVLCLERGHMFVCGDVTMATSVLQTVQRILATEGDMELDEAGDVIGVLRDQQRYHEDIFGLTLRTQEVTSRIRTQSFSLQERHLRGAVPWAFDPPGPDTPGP
Summary of the method: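 Run for 40 min alongside an l-arginine positive control and a negative control. Stopped with ice-cold 20 mM HEPES pH 5.5, 2 mM EDTA, 2 mM EGTA. NO-derived nitrite quantified by Griess colorimetry (nitrate/nitrite LDH method).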

[2] = Drug metabolism is PBS buffer assessed as compound conversion after 3 hrs by 1H NMR spectroscopy

Compound	Activity [1] [µM]	degraded at 3 h [2] [%]
N/C(=N\O)NCCC[C@H](N)C(=O)NCc1ccncc1	26	–
N=C(N)NCCC[C@H](N)C(=O)NCc1cccnc1	22	–
CN(Cc1cccnc1)C(=O)[C@@H](N)CCCNC(=N)N	23	–
CN(Cc1ccncc1)C(=O)[C@@H](N)CCCNC(=N)N	21	–
N=C(N)NCCC[C@H](N)C(=O)NCc1ccncc1	48	–
CC(NC(=O)[C@@H](N)CCCNC(=N)N)c1cccnc1 (stereo partly drawn)	26	–
CC(=O)N[C@@H](CCCN/C(N)=N/O)C(=O)NCc1ccncc1	27	–
N=C(N)NCCC[C@H](N)C(=O)N[C@@H](Cc1cccnc1)C(=O)O (HELM PEPTIDE1{R.[O=C(O)[C@H](Cc1cccnc1)N[*:1]]}$$$$V2.0)	38	–
N=C(N)NCCC[C@H](N)C(=O)Nc1ccncc1	22	41
N=C(N)NCCC[C@H](N)C(=O)O	25	–
CC(NC(=O)[C@@H](N)CCCNC(=N)N)c1ccncc1 (stereo partly drawn)	20	–
N/C(=N\O)NCCCCC(=O)NCc1ccncc1	29	–

— ChEMBL document CHEMBL4177552, “Synthesis and hyperpolarisation of eNOS substrates for quantification of NO production by 1H NMR spectroscopy” (Bioorg Med Chem, 2017)
